In brackets after ≈: the same amount, converted by molar mass. Activity calls are given as the source filed them. No cut-off for these calls is given here.
Columns and labels:
Bacillus cereus = test: Antibacterial activity against clinical isolates of Bacillus cereus ATCC 11778 after 24 hrs by […]; type: functional; details: ATCC 11778, 24 h
[1] = Selectivity index, ratio of HC50 for hemolytic activity against New Zealand white rabbit RBC to MIC for clinical isolates of Staphylococcus aureus DM4001
Staphylococcus aureus [2] = test: Induction of membrane permeabilization in clinical isolates of Staphylococcus aureus DM4001 at 50 uM by SYTOX green uptake assay; type: functional
Outline: (§1)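 Exponential-phase cells washed twice in 20 mM PBS pH 7 and adjusted to OD620 0.09. Given 3 µM SYTOX Green and kept in the dark until fluorescence was stable, then compound added. Fluorescence followed in a stirred cuvette at ex 504/em 523 nm. Melittin 10 µg/mL was the positive control. Run at least twice; one run reported.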

Staphylococcus aureus [3] = test: Antibacterial activity against clinical isolates of methicillin-resistant Staphylococcus aureus DM9808R after 24 hrs by […]; type: functional
Staphylococcus aureus [4] = test: Antibacterial activity against clinical isolates of methicillin-resistant Staphylococcus aureus DM21455 after 24 hrs by […]; type: functional; details: DM21455, 24 h
Staphylococcus aureus [5] = test: Antibacterial activity against clinical isolates of Staphylococcus aureus DM4001R after 24 hrs by […]; type: functional
[6] = Hemolytic activity against New Zealand white rabbit RBC after 1 hr by microplate reader analysis; type: ADME, cell-based, Oryctolagus cuniculus, Erythrocyte; details: rabbit red blood cells
Outline: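 Rabbit RBCs spun from serum at 3,000 rpm for 10 min and washed twice in PBS. Mixed with compound in DMF at 4% v/v RBCs, 1 h at 37 °C. After centrifugation, hemoglobin in the supernatant read at 576 nm. 2% Triton X-100 was the positive control and 1% DMF the negative control.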

Staphylococcus aureus [7] = test: Induction of membrane permeabilization in clinical isolates of Staphylococcus aureus DM4001 assessed as ATP leakage at 50 uM incubated for 10 mins by firefly luciferase based luminometry analysis; type: functional
Outline: (§2)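 Exponential-phase cells washed twice in 20 mM PBS pH 7 and set to OD620 0.3. Exposed 10 min at 37 °C, then spun at 4000 rpm for 5 min. Supernatant mixed with luciferase reagent (1 mM DTT, 0.5 mM D-luciferin, 1.25 µg/mL firefly luciferase). Luminescence read over 30 cycles.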

Staphylococcus aureus [8] = test: Induction of membrane permeabilization in clinical isolates of Staphylococcus aureus DM4001 by SYTOX green uptake assay; type: functional; outline: as §1
[9] = Membrane permeabilization activity assessed as release of calcein from DOPC liposomes at 16 to 64 lipid:compound ratio incubated for 30 mins by fluorescence assay; type: ADME; details: 0.5 h
Staphylococcus aureus [10] = test: Induction of membrane permeabilization in clinical isolates of Staphylococcus aureus DM4001 at MIC by SYTOX green uptake assay; type: functional; outline: as §1
Staphylococcus aureus [11] = test: Induction of membrane permeabilization in clinical isolates of Staphylococcus aureus DM4001 assessed as ATP leakage at MIC incubated for 10 mins by firefly luciferase based luminometry analysis; type: functional; outline: as §2
[12] = Membrane permeabilization activity assessed as release of calcein from DOPE/DOPG liposomes at lipid:compound ratio of 8 incubated for 30 mins by fluorescence assay; type: ADME; details: 0.5 h
Outline: (§3)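 Freeze-thawed, extruded, then gel-filtered. Final lipid 50 µM with compound added from DMF (<0.2%). Fluorescence at ex 490/em 520 nm over 30 min; 0.1% Triton X-100 defined 100% lysis.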

[13] = Membrane permeabilization activity assessed as release of calcein from DOPC liposomes at lipid:compound ratio of 4 incubated for 30 mins by fluorescence assay; type: ADME; details: 0.5 h; outline: as §3
[14] = Membrane permeabilization activity assessed as release of calcein from DOPC liposomes at lipid:compound ratio of 8 incubated for 30 mins by fluorescence assay; type: ADME; details: 0.5 h; outline: as §3
[15] = Membrane permeabilization activity assessed as release of calcein from DOPE/DOPG liposomes at lipid:compound ratio of => 16 incubated for 30 mins by fluorescence assay; type: ADME; details: 0.5 h; outline: as §3
[16] = Membrane permeabilization activity assessed as release of calcein from DOPE/DOPG liposomes at lipid:compound ratio of 4 incubated for 30 mins by fluorescence assay; type: ADME; details: 0.5 h; outline: as §3
[17] = Membrane permeabilization activity assessed as release of calcein from DOPC liposomes at lipid:compound ratio of => 16 incubated for 30 mins by fluorescence assay; type: ADME; details: 0.5 h; outline: as §3
Staphylococcus aureus [18] = test: Bactericidal activity against clinical isolates of methicillin resistant Staphylococcus aureus DM21455 assessed as log reduction in viability measured up to 300 mins by time kill kinetic study; type: functional, organism-based
Outline: (§4)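 Colonies from 18–22 h TSA plates suspended in 0.31 mM phosphate buffer pH 7.2 at 10^5–10^6 CFU/mL. Treated at 1×, 2× and 4× MIC at 35 °C, sampled at 10 min, 30 min, 1 h, 2 h and 5 h. Ten-fold dilutions spread on MHA, 35 °C for 48–72 h, colonies counted. Detection limit 100 CFU/mL; bactericidal means 3-log drop versus untreated.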

[19] = Membrane permeabilization activity assessed as release of calcein from DOPE/DOPG liposomes at lipid:compound ratio of 16 incubated for 30 mins by fluorescence assay; type: ADME; details: 0.5 h; outline: as §3
[20] = Cytotoxicity in human corneal fibroblasts at 2 times MIC incubated for 4 hrs by LDH release assay relative to control; details: corneal fibroblast
[21] = Cytotoxicity in human corneal fibroblasts at 4 times MIC incubated for 4 hrs by LDH release assay relative to control; details: corneal fibroblast
[22] = Cytotoxicity in human corneal fibroblasts assessed as cell viability at 2 times MIC incubated for 4 hrs by luminescent cell viability assay relative to control; parameters: species or system Corneal fibroblast; details: read-out: Activity
Outline: (§5)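 Cells plated at 10,000 per well and exposed 4 h in 100 µL. Plate equilibrated to 22 °C for 30 min, then read with CellTiter-Glo luminescence. 1% Triton X-100 set minimal viability and 0.5% DMF served as negative control. Viability computed relative to these controls.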

[23] = Cytotoxicity in human corneal fibroblasts at 0.5 times MIC incubated for 4 hrs by LDH release assay relative to control; details: corneal fibroblast
[24] = Cytotoxicity in human corneal fibroblasts assessed as cell viability at 4 times MIC incubated for 4 hrs by luminescent cell viability assay relative to control; parameters: species or system Corneal fibroblast; details: read-out: Activity; outline: as §5
[25] = Cytotoxicity in human corneal fibroblasts at MIC incubated for 4 hrs by LDH release assay relative to control; details: corneal fibroblast
Staphylococcus aureus [26] = test: Bactericidal activity against clinical isolates of Staphylococcus aureus DM4001 assessed as log reduction in viability at 2 times MIC measured over 300 mins by time kill kinetic study; type: functional; outline: as §4
Staphylococcus aureus [27] = test: Bactericidal activity against clinical isolates of Staphylococcus aureus DM4001 at 2 times MIC measured over 300 mins by time kill kinetic study; type: functional
Outline: (§6)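 Cells from colonies on an 18–22 h TSA plate, suspended in 0.31 mM phosphate buffer pH 7.2 at 10^5–10^6 CFU/mL. Dosed at 1×, 2× and 4× MIC at 35 °C. Aliquots taken at 10 min, 30 min, 1 h, 2 h and 5 h, diluted ten-fold serially, spread on MHA and counted after 48–72 h at 35 °C. Detection limit 100 CFU/mL. Bactericidal means a 3-log drop versus untreated control.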

[28] = Cytotoxicity in human corneal fibroblasts assessed as cell viability at 0.5 times MIC incubated for 4 hrs by luminescent cell viability assay relative to control; parameters: species or system Corneal fibroblast; details: read-out: Activity; outline: as §5
Staphylococcus aureus [29] = test: Bactericidal activity against clinical isolates of Staphylococcus aureus DM4001 assessed as log reduction in viability at 4 times MIC measured over 30 mins by time kill kinetic study; type: functional; outline: as §6
Staphylococcus aureus [30] = test: Bactericidal activity against clinical isolates of Staphylococcus aureus DM4001 at 4 times MIC measured over 30 mins by time kill kinetic study; type: functional; outline: as §6
[31] = Cytotoxicity in human corneal fibroblasts assessed as cell viability at MIC incubated for 4 hrs by luminescent cell viability assay relative to control; parameters: species or system Corneal fibroblast; details: read-out: Activity; outline: as §5

SMILES | MIC (Bacillus cereus) | Selectivity ratio [1] | MIC (Staphylococcus aureus [3]) | MIC (Staphylococcus aureus [4]) | MIC (Staphylococcus aureus [5]) | HC50 at 1 h [6] | Activity [12] | other results
COc1c(OCCCCN2CC[C@H](N(C)C)C2)cc2oc3cc(OCCCCN4CC[C@H](N(C)C)C4)c(CC=C(C)C)c(O)c3c(=O)c2c1CC=C(C)C | 6.25 µg/mL (≈ 8.37 µM) | 2.3 | 6.25 µg/mL (≈ 8.37 µM) | 6.25 µg/mL (≈ 8.37 µM) | 12.5 µg/mL (≈ 16.7 µM) | 28.9 µg/mL |  | Activity (Staphylococcus aureus [2]): 58191 cps; Activity (Staphylococcus aureus [7]): 7962 nM
CCN(CC)CCCCOc1cc2oc3cc(OCCCCN(CC)CC)c(OC)c(CC=C(C)C)c3c(=O)c2c(OCCCCN(CC)CC)c1CC=C(C)C | 50 µg/mL (≈ 63.1 µM) |  | 50 µg/mL (≈ 63.1 µM) | 25 µg/mL (≈ 31.6 µM) | 12.5 µg/mL (≈ 15.8 µM) | > 200 µg/mL |  | Activity (Staphylococcus aureus [8]): 4305.1 cps
COc1c(OCCCCN(C)C)cc2oc3cc(OCCCCN(C)C)c(CC=C(C)C)c(O)c3c(=O)c2c1CC=C(C)C | 6.25 µg/mL (≈ 10.3 µM) | 10.3 | 3.12 µg/mL (≈ 5.13 µM) | 3.12 µg/mL (≈ 5.13 µM) | 3.12 µg/mL (≈ 5.13 µM) | 32.1 µg/mL |  | Activity [9]: Active; Activity (Staphylococcus aureus [10]): 23925 cps; Activity (Staphylococcus aureus [11]): 3769 nM
COc1c(O)cc2oc3cc(O)c(CCC(C)C)c(O)c3c(=O)c2c1CCC(C)C | > 50 µg/mL |  | > 50 µg/mL | > 50 µg/mL | > 50 µg/mL | > 200 µg/mL | Not Active | Activity [13]: Not Active; Activity [14]: Not Active; Activity [15]: Not Active; Activity [16]: Not Active; Activity [17]: Not Active
CCN(CC)CCCCOc1ccc2c(=O)c3c(O)cc(OCCCCN(CC)CC)cc3oc2c1 | > 50 µg/mL |  | > 50 µg/mL | > 50 µg/mL | > 50 µg/mL | > 200 µg/mL | Not Active | Activity [13]: Not Active; Activity [14]: Not Active; Activity [15]: Not Active; Activity [16]: Not Active; Activity [17]: Not Active
COc1c(OCCCCN(C)Cc2ccccc2)cc2oc3cc(OCCCCN(C)Cc4ccccc4)c(CC=C(C)C)c(O)c3c(=O)c2c1CC=C(C)C | > 50 µg/mL |  | > 50 µg/mL | > 50 µg/mL | > 50 µg/mL | > 200 µg/mL |  | Activity (Staphylococcus aureus [2]): 1778 cps; Activity (Staphylococcus aureus [7]): 574 nM
CN[C@@H](CC(C)C)C(=O)N[C@H]1C(=O)N[C@@H](CC(N)=O)C(=O)N[C@H]2C(=O)N[C@H]3C(=O)N[C@H](C(=O)N[C@@H](C(=O)O)c4cc(O)cc(O)c4-c4cc3ccc4O)[C@H](O)c3ccc(c(Cl)c3)Oc3cc2cc(c3O[C@H]2O[C@@H](CO)[C@H](O)[C@@H](O)[C@@H]2O[C@@H]2C[C@@](C)(N)[C@@H](O)[C@@H](C)O2)Oc2ccc(cc2Cl)[C@H]1O |  |  |  |  |  |  |  | Activity (Staphylococcus aureus [18]): inactive
CCN(CC)CCCCOc1cc2oc3cc(OCCCCN(CC)CC)c(OC)c(CCC(C)C)c3c(=O)c2c(O)c1CCC(C)C | 25 µg/mL (≈ 37.4 µM) | 15.6 | 12.5 µg/mL (≈ 18.7 µM) | 25 µg/mL (≈ 37.4 µM) | 3.12 µg/mL (≈ 4.67 µM) | 48.6 µg/mL | 58.6% | Activity [19]: 20.1%
O=c1c2ccc(O)cc2oc2cc(O)cc(O)c12 | > 50 µg/mL |  | > 50 µg/mL | > 50 µg/mL | > 50 µg/mL | > 200 µg/mL | Not Active | Activity [13]: Not Active; Activity [14]: Not Active; Activity [15]: Not Active; Activity [16]: Not Active; Activity [17]: Not Active
COc1c(OCCCCN)cc2oc3cc(OCCCCN)c(CC=C(C)C)c(O)c3c(=O)c2c1CC=C(C)C | 3.12 µg/mL (≈ 5.65 µM) | 51.4 | 3.12 µg/mL (≈ 5.65 µM) | 1.56 µg/mL (≈ 2.82 µM) | 1.56 µg/mL (≈ 2.82 µM) | 80.2 µg/mL |  | Activity [20]: -0.5%; Activity [21]: 0.9%; viability at 4 h, 2 times MIC [22]: 90.7%; Activity [23]: -0.7%; viability at 4 h, 4 times MIC [24]: 90.3%; Activity [25]: -1%; LCK (Staphylococcus aureus [26]): 3; Activity (Staphylococcus aureus [27]): 99.9%; viability at 4 h, 0.5 times MIC [28]: 98.5%; Activity (Staphylococcus aureus [10]): 1497 cps; Activity (Staphylococcus aureus [11]): 210 nM; LCK (Staphylococcus aureus [29]): 3; Activity (Staphylococcus aureus [30]): 99.9%; viability at 4 h, 1 times MIC [31]: 91.7%
CCCCN(CCCC)CCCCOc1cc2oc3cc(OCCCCN(CCCC)CCCC)c(OC)c(CC=C(C)C)c3c(=O)c2c(O)c1CC=C(C)C | > 50 µg/mL |  | > 50 µg/mL | > 50 µg/mL | > 50 µg/mL | > 200 µg/mL |  | Activity (Staphylococcus aureus [2]): 1768 cps; Activity (Staphylococcus aureus [7]): 763 nM

Reference: ChEMBL document CHEMBL3751813, “Nonpeptidic Amphiphilic Xanthone Derivatives: Structure-Activity Relationship and Membrane-Targeting Properties” (J Med Chem, 2016)
